Shown are actives, neighbours in structure and some others; about 2.8% of the full set was active somewhere.
UBC13 inh: UBC13 polyubiquitin chain formation inhibitors, primary screen, biochemical, TR-FRET, uHTS; Ubiquitin-conjugating enzyme E2 N (Homo sapiens), P61088; hit rate 0.47% among 330,000; inhibition, % at 20 µM; in the data active = inhibition above about 45%, passing the limit was not always enough; inconclusive = no clear call, values can overlap the other calls
Target sequence (P61088 whole entry, looked up): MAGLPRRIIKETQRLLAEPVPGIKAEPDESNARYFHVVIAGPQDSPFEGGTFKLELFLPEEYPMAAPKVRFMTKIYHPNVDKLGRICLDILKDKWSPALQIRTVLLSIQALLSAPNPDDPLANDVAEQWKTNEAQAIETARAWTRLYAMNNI
pCIP destab: p/CIP-EGFP fusion destabilizers, primary screen, fluorescence, F442A cells | 16 h | Q05BA5 | hit rate 0.01% among 290,000 | decrease of EGFP signal, % at 10 µM;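 active = EGFP signal decrease of at least 30% at 10 µM or well 3 SD below plate mean, unless failing retest; inactive = the rest, including hits failing retest or dose response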
T cruzi inh: inhibitors of intracellular T. cruzi growth, primary screen, luminescence, NIH3T3 host cells; T. cruzi beta-gal in NIH3T3, 90 h; inhibition, % (no concentration beside the values); hit rate 1.4% among 300,000; AID 1885, 2009;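 active = mean inhibition across valid replicates above about 55%, limit read from the data; inconclusive = mean below that limit but half or more replicates reach it; inactive = mean below it, under half of replicates reach it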;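 note: signal also drops with host cell toxicity which is not excluded here; 0% = plate median of DMSO wells and 100% = zero luminescence signal; higher percent means less beta-gal luminescence so fewer parasites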
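Read-out: Parasite load inhibition, % | Test system: Mouse NIH/3T3 fibroblasts infected with β-gal-expressing T. cruzi Tulahuen C4 | Amount: 5,000 cells/well | Medium: DMEM, 2% fetal bovine serum | Signal: GalScreen β-gal luminescence, detergent lysis, 60 min | Timing: 3 h attach, ≥90 h co-culture | Also added: Tulahuen C4 trypomastigotes, 5000/well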
PP1 counter: PP1-alpha phosphatase inhibitors, primary screen, counter-screen for PP5 inhibitor project, biochemical, fluorescence, OMFP substrate, single point. Serine/threonine-protein phosphatase PP1-alpha catalytic subunit (Homo sapiens), P62136. purified PP1alpha. inhibition, % at 6.7 µM. hit rate 0.9% among 320,000. AID 2235, 2010;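 active = inhibition above the mean inhibition of all tested compounds plus 3 SD, computed separately for each screening campaign, cut at about 15% in these data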
Target sequence (P62136 whole entry, looked up): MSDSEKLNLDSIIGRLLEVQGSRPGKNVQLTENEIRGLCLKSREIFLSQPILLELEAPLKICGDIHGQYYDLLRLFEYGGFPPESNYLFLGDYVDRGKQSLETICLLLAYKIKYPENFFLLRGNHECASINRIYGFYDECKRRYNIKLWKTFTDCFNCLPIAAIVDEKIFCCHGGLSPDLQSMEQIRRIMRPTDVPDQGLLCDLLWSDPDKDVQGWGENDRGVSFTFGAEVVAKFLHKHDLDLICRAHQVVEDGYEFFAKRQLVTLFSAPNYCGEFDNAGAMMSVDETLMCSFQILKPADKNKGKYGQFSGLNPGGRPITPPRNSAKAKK
AI-2 QS mod: Vibrio harveyi AI-2 quorum sensing modulators, primary screen, JMH597 strain, luminescence/OD600 ratio | hit rate 0.4% among 300,000 | Vibrio harveyi JMH597 AI-2 luminescence/OD600 ratio, 9 h; stronger effect = lower value; strain lacks LuxN and CqsS sensors; 0 = neutral-control median | activity change, % at 7.5 µM; in the data active = activity change below about -75%, passing the limit was not always enough; inconclusive = no clear call, values can overlap the other calls;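 note: luminescence divided by OD600 gain over 9 h not by final OD600 alone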
* marks the source's active call; other numbers are inactive results; ? = inconclusive; nt = no result given.

SMILES | UBC13 inh | pCIP destab | T cruzi inh | PP1 counter | AI-2 QS mod
Cc1nnc2ccc(-c3ccc(NS(=O)(=O)c4ccc(F)cc4F)cc3)nn12 | 3 | nt | 0 | -5 | 16
CN1C(=S)SC2CS(=O)(=O)CC21C (stereo unspecified) | -10 | 4 | -15 | -3 | 9
O=C(c1c[nH]c(C(=O)N2CCN(c3ccccc3F)CC2)c1)c1cccc(Cl)c1Cl | nt | 3 | 60* | nt | 7
CC/C(C)=N\Nc1nc(-c2cc3cc(OC)ccc3oc2=O)cs1 | -16 | -6 | 5 | 1 | 6
COC(=O)C1CCN(CC(=O)Nc2cc(Cl)ccc2OC)CC1 | 13 | 8 | 55* | 3 | 18
COc1ccccc1C1CCN(C(=O)c2ccco2)CC1 | 13 | -6 | 9 | -4 | 5
Cc1cc(NC(=O)C(Cl)c2ccccc2)no1 (stereo unspecified) | 0 | -3 | -4 | -4 | -86*
CCCCCC(=O)N/N=C/c1ccc([N+](=O)[O-])o1 | -11 | -16 | 76* | 3 | nt
CCNC(=O)NC(=O)c1csc([N+](=O)[O-])c1 | -1 | -6 | 59* | -3 | 23
CCN(CC)c1ccc(N=Cc2ccccc2[N+](=O)[O-])cc1 | -47 | -8 | 74* | 1 | 20
COc1ccccc1N(Cc1cc(=O)[nH]c2ccccc12)C(=O)c1cccc([N+](=O)[O-])c1 | 6 | 2 | 7 | -3 | 15
O=C(NCCCN1CCOCC1)c1ccc(Sc2ccc(F)cc2)c([N+](=O)[O-])c1 | 2 | 0 | 61* | 0 | 8
Cc1ccc(Nc2nc(-c3ccncc3)cs2)cc1 | -2 | -24 | 70* | nt | 23
COc1cc(OC)c(C(=O)Nc2ccc3ccccc3c2)cc1OC | 14 | -5 | -6 | 1 | 14
O=C(Cn1ncc(N2CCOCC2)c(Cl)c1=O)c1ccc(Cl)cc1 | 2 | -12 | 8 | -3 | -25
C/C(CC(=O)Nc1ccccn1)=N\NC(=O)c1cccc(C)c1 | 8 | -15 | -16 | -5 | 7
Cc1ccc(/C=C/C(=O)NCc2cccs2)cc1 | -7 | -10 | -15 | 2 | -75
CCn1ccnc1CN(C)Cc1cn(-c2cccc(C)c2)nc1-c1cccc(F)c1 | 7 | -6 | 55* | 2 | 22
Cc1ccc(CCN2CC(C(=O)NCCCN(C)Cc3ccccc3)CC2=O)cc1 (stereo unspecified) | -2 | -2 | 63* | 1 | 24
CCOc1ccc(C2Nc3ccc4ccccc4c3-c3c2c(=O)oc2ccccc32)cc1 (stereo unspecified) | -1 | -5 | 66* | 1 | 7
COc1cc(S(=O)(=O)N2CCOCC2)ccc1NC(=O)COC(=O)COc1ccccc1 | 6 | -4 | 1 | -3 | 8
CC1CC2(CCCC2)N(C(=O)N(C)C)c2ccc(F)cc21 (stereo unspecified) | 4 | -1 | -12 | -2 | 13
O=C(COC(=O)/C=C/c1cccs1)Nc1ccc(Cl)cc1F | 2 | nt | nt | nt | nt
C/C(=N/NC(=S)Nc1cccc(C)c1)c1cccc([N+](=O)[O-])c1 | 2 | -2 | 56* | 1 | 17
COc1cccc(/C=N/NC(=O)CN2C(=O)NC3NC(=O)NC32)c1 (stereo unspecified) | 3 | -1 | -20 | 0 | 16
SMILES | UBC13 inh | pCIP destab | T cruzi inh | PP1 counter | AI-2 QS mod
COc1ccc(C(=O)N2C(=O)c3ccc(N)cc3C2=O)cc1 | 4 | 5 | -15 | -1 | 17
O=C(Cn1cc(C(=O)COc2ccccc2)c2ccccc21)NCc1ccco1 | 13 | -13 | 3 | 17* | 17
O=C(CSc1cccc[n+]1[O-])c1cc2ccccc2o1 | -15 | -8 | 60* | 4 | 37
CN(C)c1cc(C(F)(F)F)nc(-c2ccccn2)n1 | 7 | -4 | -8 | 4 | -3
CC1(C)NC(=O)N(CC(=O)N2CCC(Cc3ccccc3)CC2)C1=O | 1 | 12 | -6 | -2 | 29
CCN1CCN(c2ccc(S(=O)(=O)N3CCCCC3)cc2NC(=O)Cc2ccccc2F)CC1 | 3 | nt | 55* | -7 | 31
C[C@H](NC(=O)Cn1cncn1)c1ccccc1 | -6 | -24 | -1 | -3 | 23
CC(=O)OCCCNc1cc(Sc2nc3ccccc3s2)c2nonc2c1[N+](=O)[O-] | -45 | 0 | 69* | 1 | -7
CC(C)Cc1ccc(CN2CCCC(NC(=O)CSc3nncn3C)C2)cc1 (stereo unspecified) | -8 | 4 | 55* | -5 | 30
CC(=O)N(C)Cc1ccc(C(=O)CCl)cc1 | 12 | 8 | 74* | 6 | 28
Oc1[nH]c2ccc(Br)cc2c1N=NC(=S)Nc1ccc(F)cc1 | 43 | -10 | 59* | 14 | 36
O=C(Nc1ccc(N2CCCCC2)cc1)c1cc([N+](=O)[O-])cc([N+](=O)[O-])c1 | -18 | -4 | 60* | -2 | 8
O=C1CC(c2ccc(O)cc2)Oc2cc(O)cc(O)c21 (stereo unspecified) | 0 | -5 | -13 | -1 | 17
CC(NC(=O)c1cccnc1)C(c1cccs1)N1CCOCC1 (stereo unspecified) | 6 | 0 | 65* | -4 | 15
CC(=O)Oc1ccc(C2=NN(c3ccccc3)C(c3ccccc3)C2)cc1 (stereo unspecified) | 18 | 1 | 32 | 4 | 6
COc1cc2oc3ccc(C#Cc4ccc(N)cc4)cc3c(=O)c2cc1OC | nt | nt | 13 | 2 | 20
NS(=O)(=O)c1ccc(NC(=O)COc2ncnc3c2cnn3-c2ccccc2)cc1 | -3 | -18 | 3 | -4 | 5
COc1ccc(OCC(=O)N2CCN(c3nnc(-c4ccccc4)c4ccccc34)CC2)cc1 | 5 | -10 | 36 | 3 | 15
CCn1cc(Cl)c(C(=O)N2N=C(c3ccc4ccccc4c3)CC2c2ccccc2O)n1 (stereo unspecified) | -13 | -11 | 56* | 13 | 13
CCCCN(Cc1ccco1)C(=O)c1cc2c(=O)[nH]c3ccc(C)cc3c2s1 | 14 | -7 | 36 | 10 | 21
Cc1c(CN2CCC(CO)(Cc3ccccc3)CC2)c2ccccc2n1C | 9 | -2 | 57* | -1 | 41
CN(C)Cc1nc2ccccc2c(=O)n1Cc1nc(-c2cccc([N+](=O)[O-])c2)cs1 | 0 | 0 | 37 | 1 | -5
Cc1cc(Cn2ccnc2)c(C)cc1Cn1ccnc1 | -3 | -7 | 59* | -1 | 24
O=C(COc1ccccc1)Nc1nnc(-c2ccccc2)o1 | -9 | -4 | -5 | 15* | -45
COc1cccc(/C=N/NC(N)=S)c1OCc1ccccc1Cl | 11 | 10 | 59* | 3 | 10
